Calls of active or inactive are those of the source. No cut-off for these calls is given here.
Legend:
[1] = test system: A549; test: Antiproliferative activity against human A549 cells assessed as growth inhibition at 1 uM after 72 hrs by MTT assay relative to control; type: functional; conditions: read-out: GI
How it was run: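 Single-concentration MTT screen on MCF-7 and A549 cells grown in DMEM + 10% FBS. Cells at 3000–6000/well, cultured overnight, then given compound in buffer with 1% DMSO for 72 h. MTT (0.5 mg/mL) added for 4 h, formazan dissolved in DMSO, A570 read. Percent inhibition reported as the average ± S.D. of three independent measurements.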

[2] = organism: Homo sapiens; test: Inhibition of PDK (unknown origin) using RYHGHSMSDP as substrate at 1 uM after 30 mins by Kinase-Glo luminescent assay
[3] = test system: MCF7; test: Antiproliferative activity against human MCF7 cells assessed as growth inhibition after 72 hrs by MTT assay; type: functional, cell-based; conditions: Homo sapiens, MCF7, 72 h; read-out: IC50
How it was run: (§1)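 MTT viability assay. Cancer lines seeded at 3000–6000 cells/well and L02 at 7000 cells/well, cultured overnight, then exposed to a full dose range for 72 h. MTT (0.5 mg/mL) added for 4 h, supernatant removed, formazan dissolved in DMSO, absorbance read at 570 nm. IC50 taken as the mean of three independent experiments. Cells grown in DMEM + 10% FBS, 37 °C, 5% CO2.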

[4] = test system: HCT-116; test: Antiproliferative activity against human HCT-116 cells assessed as growth inhibition after 72 hrs by MTT assay; type: functional, cell-based; conditions: Homo sapiens, HCT-116, 72 h; read-out: IC50; how it was run: as §1
[5] = test system: PC-3; test: Antiproliferative activity against human PC3 cells assessed as growth inhibition after 72 hrs by MTT assay; type: functional, cell-based; conditions: Homo sapiens, PC-3, 72 h; read-out: IC50; how it was run: as §1
[6] = Inhibition of PDK (unknown origin) using RYHGHSMSDP as substrate after 30 mins by Kinase-Glo luminescent assay; set-up: species or system Homo sapiens
[7] = test system: A-375; test: Induction of apoptosis in human A375 cells assessed as late apoptotic cells at 1 uM after 36 hrs by annexinV-FITC/propidium iodide staining based flow cytometric analysis (reference value: 1.02%); type: functional
[8] = test system: A-375; test: Induction of apoptosis in human A375 cells assessed as necrotic cells at 1 uM after 36 hrs by annexinV-FITC/propidium iodide staining based flow cytometric analysis (reference value: 1.63%); type: functional
[9] = test system: A-375; test: Induction of apoptosis in human A375 cells assessed as viable cells at 2.5 uM after 36 hrs by annexinV-FITC/propidium iodide staining based flow cytometric analysis (reference value: 94.15%); type: functional; conditions: read-out: Activity
[10] = test system: A-375; test: Induction of apoptosis in human A375 cells assessed as late apoptotic cells at 2.5 uM after 36 hrs by annexinV-FITC/propidium iodide staining based flow cytometric analysis (reference value: 1.02%); type: functional
[11] = test system: A-375; test: Induction of apoptosis in human A375 cells assessed as necrotic cells at 2.5 uM after 36 hrs by annexinV-FITC/propidium iodide staining based flow cytometric analysis (reference value: 1.63%); type: functional
[12] = test system: A-375; test: Induction of apoptosis in human A375 cells assessed as early apoptotic cells at 5 uM after 36 hrs by annexinV-FITC/propidium iodide staining based flow cytometric analysis (reference value: 3.2%); type: functional
[13] = test system: A-375; test: Induction of apoptosis in human A375 cells assessed as late apoptotic cells at 5 uM after 36 hrs by annexinV-FITC/propidium iodide staining based flow cytometric analysis (reference value: 1.02%); type: functional
[14] = test system: A-375; test: Induction of apoptosis in human A375 cells assessed as late apoptotic cells at 5 uM after 12 hrs by annexinV-FITC/propidium iodide staining based flow cytometric analysis (reference value: 0.63%); type: functional
[15] = test system: A-375; test: Induction of apoptosis in human A375 cells assessed as necrotic cells at 5 uM after 12 hrs by annexinV-FITC/propidium iodide staining based flow cytometric analysis (reference value: 0.56%); type: functional
[16] = test system: A-375; test: Induction of apoptosis in human A375 cells assessed as necrotic cells at 5 uM after 24 hrs by annexinV-FITC/propidium iodide staining based flow cytometric analysis (reference value: 0.56%); type: functional
[17] = test system: A-375; test: Induction of cell cycle arrest in human A375 cells assessed as accumulation at S phase at 1 uM after 24 hrs by propidium iodide staining based flow cytometric analysis (reference value: 37.33%); type: functional
[18] = test system: A-375; test: Induction of cell cycle arrest in human A375 cells assessed as accumulation at S phase at 2.5 uM after 24 hrs by propidium iodide staining based flow cytometric analysis (reference value: 37.33%); type: functional
[19] = test system: A-375; test: Induction of cell cycle arrest in human A375 cells assessed as accumulation at G1 phase after 24 hrs by propidium iodide staining based flow cytometric analysis; type: functional; conditions: dose 1-5 µM
[20] = test system: A-375; test: Induction of mitochondrial membrane depolarization in human A375 cells at 2 to 10 uM after 4 hrs by TMRM staining based confocal microscopic analysis; type: functional, cell-based; conditions: dose 2-10 µM
How it was run: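 A375 cells seeded at 4 x 10⁴ cells/mL and grown overnight at 37 °C. Treated 4 h at 37 °C. TMRM in fresh medium added for 15 min at 37 °C. Cells washed 3 times with cool PBS and imaged by laser scanning confocal microscopy.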

[21] = test system: A-375; test: Inhibition of PDK in human A375 cells assessed as reduction in phosphorylation of PDC E1alpha at ser293 residues at 2.5 to 5 uM after 24 hrs by Western blot analysis; type: cell-based; conditions: dose 2.5-5 µM
How it was run: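 A375 cells in 6-well plates, treated 24 h. Lysed 15 min and spun 12000 rpm at 4 °C for 15 min. Protein equalized by BCA and denatured in SDS buffer at 100 °C for 8 min. Run on SDS-PAGE, transferred to nitrocellulose, blocked in 5% milk 2 h, primary antibody overnight, HRP anti-rabbit IgG 2 h, ECL detection.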

[22] = test system: A-375; test: Inhibition of PDK in human A375 cells assessed as reduction lactate formation at 2.5 to 5 uM after 4 hrs by Nova Bio-profile Flex analyzer; type: cell-based; conditions: dose 2.5-5 µM
How it was run: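 A375 cells seeded at 2.5 × 10⁵/well in 24-well plates and cultured overnight. Treated 4 h at 37 °C. Medium collected and centrifuged 4 min at 12000 rpm for lactate determination.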

[23] = test system: A-375; test: Inhibition of PDK in human A375 cells assessed as increase in oxygen consumption rate after 4 hrs by XFe cell Mito stress test assay; type: cell-based; conditions: dose 2.5-5 µM
How it was run: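 A375 cells attached, then given an extra 100 µL growth medium and incubated 24 h. Treated 4 h, then rinsed twice with pre-warmed XFe base medium. OCR measured as in a previous report.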

[24] = test system: A-375; test: Induction of ROS generation in human A375 cells at 1 to 5 uM after 4 hrs by DCFH-DA staining based assay; type: functional, cell-based; conditions: dose 1-5 µM
How it was run: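 ROS assay. A375 cells loaded with diluted DCFH-DA for 45 min at 37 °C, washed three times with PBS, then treated with compound at 37 °C for 4 h. Fluorescence read on a microplate reader at Ex/Em 485/535 nm.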

[25] = Toxicity in mouse xenografted with human A375 cells assessed as reduction in body weight at 5 mg/kg, im administered once per three days for 21 days; type: organism-based; conditions: in vivo, 504 h, time 21 day
How it was run: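 A375 cells at 80% confluence harvested with trypsin/EDTA, resuspended in serum-free DMEM, and injected subcutaneously into the right flank. Tumours visible at 7 days. Mice randomized to vehicle or 5 mg/kg (n = 4/group), dosed intramuscularly once every three days. Body weight followed over 21 days.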

- inhibition [2]: 98.7%
- IC50 [3]: 2400 nM
- IC50 [4]: 2100 nM
- IC50 [5]: 3800 nM
- EC50 [6]: 90 nM
Compound: CC(C)(CO)c1ccc(Nc2ccc(C(=O)C(Cl)Cl)cc2[N+](=O)[O-])cc1
- inhibition of growth at 1 µM [1]: 29.4%
- Activity [7]: 7.43%
- Activity [8]: 4.06%
- viability at 2.5 µM [9]: 68.9%
- Activity [10]: 22.3%
- Activity [11]: 3.17%
- Activity [12]: 6.52%
- Activity [13]: 38.81%
- Activity [14]: 6.88%
- Activity [15]: 1.65%
- Activity [16]: 3.56%
- Activity [17]: 34.63%
- Activity [18]: 30.75%
- Activity [19]: Dose-dependent effect
- Activity [20]: Active
- inhibition [21]: Active
- inhibition [22]: Active
- inhibition [23]: Dose-dependent effect
- Activity [24]: Active
- Activity [25]: Non-Toxic
